≈ marks a conversion by molar mass, not a printed value.

In data set [1] the test system is Escherichia coli. In words: Antibacterial activity against Escherichia coli ATCC 8739 at 100 ug/ml after 24 hrs by agar cup plate method. The data set is classed as functional. The following applies: ATCC 8739, 24 h, read-out: IZ. In outline: (§1)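 Agar well (bore) diffusion on inoculated nutrient agar with recultured organisms. Test samples prepared in 20% water in DMSO at 100 µg/mL and placed in bores. Plates incubated at 37 °C for 24 h, then the inhibition zone around each bore measured. Controls: inoculum only, and DMSO only.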

Data set [2] concerns Klebsiella pneumoniae. In words: Antibacterial activity against Klebsiella pneumoniae ATCC 11298 at 100 ug/ml after 24 hrs by agar cup plate method. The data set is classed as functional. The settings on record: ATCC 11298, 24 h, read-out: IZ. Put shortly:
as §1

In data set [3] the test system is Staphylococcus aureus. In words: Antibacterial activity against Staphylococcus aureus ATCC 6538P after 24 hrs by microtitration method. The class given is functional. In outline: (§2)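 Strains grown in Luria broth (1% tryptone, 0.5% yeast extract, 0.5% NaCl), pH 7.2, at 37 °C for 24 h. Mid-log cells read at 540 nm and diluted to OD 0.004 (5×10^5 CFU/mL), then dispensed into microplate wells. Graded concentrations (0.2–500 µg/mL) in 20% water in DMSO added; incubated 37 °C, 24 h.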

The subject of data set [4] is Bacillus subtilis. In words: Antibacterial activity against Bacillus subtilis ATCC 6633 after 24 hrs by microtitration method. The class given is functional. The settings on record: ATCC 6633, 24 h. In outline: as §2
In data set [5] the test system is Klebsiella pneumoniae. In words: Antibacterial activity against Klebsiella pneumoniae ATCC 11298 after 24 hrs by microtitration method. The class given is functional. The settings on record: ATCC 11298, 24 h. In outline: as §2
Data set [6] relates to Staphylococcus aureus. Description: Antibacterial activity against Staphylococcus aureus ATCC 6538P at 100 ug/ml after 24 hrs by agar cup plate method. The class given is functional. The settings on record: read-out: IZ. In outline: as §1
Data set [7] deals with Bacillus subtilis. In words: Antibacterial activity against Bacillus subtilis ATCC 6633 at 100 ug/ml after 24 hrs by agar cup plate method. The following applies: ATCC 6633, 24 h, read-out: IZ. The class given is functional. Put shortly: as §1
The subject of data set [8] is Escherichia coli. Description: Antibacterial activity against Escherichia coli ATCC 8739 after 24 hrs by microtitration method. The following applies: ATCC 8739, 24 h. The data set is classed as functional. In outline:
as §2

A short description of data set [9]: Octanol-water partition coefficient, log P by shake flask method. The data set is classed as physicochemical.

For orientation: MIC means the lowest concentration that inhibits growth of the organism. Read a high MIC as weaker potency. Take `CC1(C)S[C@@H]2[C@H](NC(=O)[C@H](N)c3ccccc3)C(=O)N2[C@H]1C(=O)O` [AMPICILLIN]: the zone of inhibition at 100 µg/mL turned out to be 30 mm with Escherichia coli [1], 30 mm with Klebsiella pneumoniae [2], 31 mm in the data set with Staphylococcus aureus [6] and 32 mm in the data set on Bacillus subtilis [7]. Also, the MIC with Staphylococcus aureus [3] was determined as 3.36 µg/mL (≈ 9.62 µM); in the data set with Bacillus subtilis [4], 3.28 µg/mL (≈ 9.39 µM); in the data set on Klebsiella pneumoniae [5], 4 µg/mL (≈ 11.4 µM); in the data set on Escherichia coli [8] it was 3.88 µg/mL (≈ 11.1 µM).
As a reminder, the logP is the decadic logarithm of the partition coefficient of the neutral form, usually between octanol and water. A high value points to higher lipophilicity. Take `COc1ccc(Cl)cc1-n1ncc(-c2nnc(-c3ccc(C)c(Br)c3)o2)c1C`: the zone of inhibition at 100 µg/mL with Escherichia coli [1] came to 14 mm; in the data set with Klebsiella pneumoniae [2], 15 mm; in the data set on Staphylococcus aureus [6], 20 mm; in the data set with Bacillus subtilis [7] it was 15 mm. Further, the minimum inhibitory concentration (MIC) against Staphylococcus aureus [3] worked out at 29.8 µg/mL (≈ 64.8 µM); in the data set on Bacillus subtilis [4], 39.6 µg/mL (≈ 86.1 µM); against Klebsiella pneumoniae [5], 39 µg/mL (≈ 84.8 µM); with Escherichia coli [8], 40.6 µg/mL (≈ 88.3 µM). The compound further displayed a logP in [9] of 5.19.
Regarding `COc1ccc(Cl)cc1-n1ncc(-c2nnc(-c3cccc(F)c3)o2)c1C`, the zone of inhibition at 100 µg/mL in the data set on Escherichia coli [1] came to 18 mm; in the data set on Klebsiella pneumoniae [2], 20 mm; with Staphylococcus aureus [6], 27 mm; in the data set on Bacillus subtilis [7], 19 mm. Besides, the minimal inhibitory concentration (MIC) against Staphylococcus aureus [3] was 21.5 µg/mL (≈ 55.9 µM); against Bacillus subtilis [4], 30 µg/mL (≈ 78 µM); against Klebsiella pneumoniae [5] it was 29.8 µg/mL (≈ 77.4 µM); in the data set on Escherichia coli [8] it was 30.6 µg/mL (≈ 79.5 µM). This compound also registered a logP in [9] of 4.28.
For the compound `COc1ccc(Cl)cc1-n1ncc(-c2nnc(-c3ccccc3)o2)c1C`, the zone of inhibition at 100 µg/mL was determined as 14 mm with Escherichia coli [1], 14 mm in the data set with Klebsiella pneumoniae [2], 15 mm with Staphylococcus aureus [6] and 20 mm with Bacillus subtilis [7]. Also, the MIC was found to be 39.8 µg/mL (≈ 109 µM) in the data set on Staphylococcus aureus [3], 29.8 µg/mL (≈ 81.2 µM) in the data set with Bacillus subtilis [4], 40.6 µg/mL (≈ 111 µM) in the data set on Klebsiella pneumoniae [5] and 40.6 µg/mL (≈ 111 µM) with Escherichia coli [8]. The compound further yielded a logP in data set [9] of 4.32.
For the compound `COc1ccc(Cl)cc1-n1ncc(-c2nnc(-c3cc(Cl)cc(Cl)c3)o2)c1C`, the zone of inhibition at 100 µg/mL in the data set on Escherichia coli [1] turned out to be 25 mm; in the data set with Klebsiella pneumoniae [2], 21 mm; in the data set on Staphylococcus aureus [6], 13 mm; with Bacillus subtilis [7] it was 15 mm. In addition, the MIC against Staphylococcus aureus [3] came out at 41 µg/mL (≈ 94.1 µM); in the data set on Bacillus subtilis [4], 31.8 µg/mL (≈ 73 µM); in the data set with Klebsiella pneumoniae [5], 29.6 µg/mL (≈ 67.9 µM); with Escherichia coli [8] it was 22.4 µg/mL (≈ 51.4 µM). Also, in [9], the lipophilicity (logP) was 5.61.
As to `COc1ccc(Cl)cc1-n1ncc(-c2nnc(-c3ccc(Br)cc3)o2)c1C`, the zone of inhibition at 100 µg/mL with Escherichia coli [1] turned out to be 15 mm; in the data set on Klebsiella pneumoniae [2], 13 mm; with Staphylococcus aureus [6] it was 19 mm; in the data set with Bacillus subtilis [7], 14 mm. The MIC against Staphylococcus aureus [3] came to 30 µg/mL (≈ 67.3 µM); against Bacillus subtilis [4] it was 40.6 µg/mL (≈ 91.1 µM); in the data set on Klebsiella pneumoniae [5] it was 41.6 µg/mL (≈ 93.3 µM); in the data set with Escherichia coli [8], 39.8 µg/mL (≈ 89.3 µM). For the same compound, the log partition coefficient (logP) in [9] was 4.88.
With `COc1ccc(Cl)cc1-n1ncc(-c2nnc(-c3ccc(F)cc3)o2)c1C`, the zone of inhibition at 100 µg/mL in the data set with Escherichia coli [1] is 21 mm; in the data set on Klebsiella pneumoniae [2], 19 mm; in the data set with Staphylococcus aureus [6], 20 mm; in the data set with Bacillus subtilis [7] it was 25 mm. Moreover, the minimal inhibitory concentration (MIC) is 29.8 µg/mL (≈ 77.4 µM) against Staphylococcus aureus [3], 22.4 µg/mL (≈ 58.2 µM) in the data set on Bacillus subtilis [4], 30 µg/mL (≈ 78 µM) with Klebsiella pneumoniae [5] and 29.6 µg/mL (≈ 76.9 µM) in the data set on Escherichia coli [8]. This compound came in with a logP in [9] of 4.26.
Take `COc1ccc(Cl)cc1-n1ncc(-c2nnc(-c3ccc(Br)c(C)c3)o2)c1C`: the zone of inhibition at 100 µg/mL in the data set with Escherichia coli [1] was 17 mm; in the data set on Klebsiella pneumoniae [2] it was 14 mm; with Staphylococcus aureus [6] it was 15 mm; with Bacillus subtilis [7] it was 15 mm. In addition, the minimum inhibitory concentration (MIC) against Staphylococcus aureus [3] is 39.8 µg/mL (≈ 86.6 µM); against Bacillus subtilis [4], 39.8 µg/mL (≈ 86.6 µM); against Klebsiella pneumoniae [5], 40 µg/mL (≈ 87 µM); in the data set on Escherichia coli [8] it was 30.8 µg/mL (≈ 67 µM). Besides, in data set [9], the lipophilicity (logP) worked out at 5.2.
As to `COc1ccc(Cl)cc1-n1ncc(-c2nnc(-c3ccc(Cl)c(Cl)c3)o2)c1C`, the zone of inhibition at 100 µg/mL turned out to be 27 mm in the data set with Escherichia coli [1], 15 mm in the data set on Klebsiella pneumoniae [2], 20 mm in the data set on Staphylococcus aureus [6] and 19 mm with Bacillus subtilis [7]. For the same compound, the MIC with Staphylococcus aureus [3] was 29.8 µg/mL (≈ 68.4 µM); with Bacillus subtilis [4], 30 µg/mL (≈ 68.9 µM); against Klebsiella pneumoniae [5], 39.6 µg/mL (≈ 90.9 µM); with Escherichia coli [8] it was 21.5 µg/mL (≈ 49.3 µM). Further, in data set [9], the logP was found to be 5.57.
As for `COc1ccc(Cl)cc1-n1ncc(-c2nnc(-c3ccc(Cl)cc3)o2)c1C`, the zone of inhibition at 100 µg/mL in the data set on Escherichia coli [1] came out at 14 mm; in the data set with Klebsiella pneumoniae [2], 13 mm; in the data set with Staphylococcus aureus [6] it was 18 mm; in the data set with Bacillus subtilis [7], 15 mm. Moreover, the MIC was determined as 30.6 µg/mL (≈ 76.3 µM) in the data set on Staphylococcus aureus [3], 39.6 µg/mL (≈ 98.7 µM) in the data set on Bacillus subtilis [4], 41 µg/mL (≈ 102 µM) in the data set on Klebsiella pneumoniae [5] and 40 µg/mL (≈ 99.7 µM) in the data set on Escherichia coli [8]. The lipophilicity (logP) in [9] came to 4.51.
As to `COc1ccc(Cl)cc1-n1ncc(-c2nnc(-c3ccc(C)c([N+](=O)[O-])c3)o2)c1C`, the zone of inhibition at 100 µg/mL in the data set on Escherichia coli [1] is 17 mm; with Klebsiella pneumoniae [2], 12 mm; in the data set on Staphylococcus aureus [6], 14 mm; in the data set on Bacillus subtilis [7], 15 mm. Besides, the MIC against Staphylococcus aureus [3] was determined as 40.6 µg/mL (≈ 95.3 µM); in the data set on Bacillus subtilis [4], 39.6 µg/mL (≈ 93 µM); with Klebsiella pneumoniae [5], 42 µg/mL (≈ 98.6 µM); in the data set with Escherichia coli [8], 30.8 µg/mL (≈ 72.3 µM). In addition, the logP in data set [9] was 6.42.

The values above are taken from ChEMBL document CHEMBL1155323, “Synthesis, characterization and antibacterial activity of 2-[1-(5-chloro-2-methoxy-phenyl)-5-methyl-1H-pyrazol-4-yl]-5-(substituted-phenyl)-[1,3,4]oxadiazoles” (Eur J Med Chem, 2009).
